Columns and labels:
[1] = molecular target: Adenosine receptor A2a (Rattus norvegicus, UniProt P30543); test: Binding affinity at rat Adenosine A2A receptor
Procedure, shortened: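 Rat striatal membranes with [³H]ZM241385 as radioligand. At least three independent experiments in duplicate.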

[2] = molecular target: T1, Adenosine receptor A1 (Rattus norvegicus, UniProt P25099); test: Binding affinity at rat Adenosine A1 receptor in the absence of GTP
T1 sequence (P25099 whole entry): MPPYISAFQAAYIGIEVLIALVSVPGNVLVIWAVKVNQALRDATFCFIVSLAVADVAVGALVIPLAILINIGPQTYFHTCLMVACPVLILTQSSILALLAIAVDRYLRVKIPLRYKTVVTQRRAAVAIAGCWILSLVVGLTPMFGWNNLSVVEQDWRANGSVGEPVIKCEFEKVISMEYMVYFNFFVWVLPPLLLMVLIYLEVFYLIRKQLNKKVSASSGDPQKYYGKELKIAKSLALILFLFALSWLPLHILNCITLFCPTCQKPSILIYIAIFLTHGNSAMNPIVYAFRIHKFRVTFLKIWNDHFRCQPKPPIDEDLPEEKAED
Procedure, shortened: (§1)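 GTP shift taken from these two Ki values. Done only for compounds giving >50% radioligand displacement at 10⁻⁶ M. At least three independent experiments in duplicate.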

[3] = molecular target: T2, Adenosine receptor A1 (Rattus norvegicus) (UniProt P25099); test: Percent displacement of radioligand at 10e-6 M from rat Adenosine A1 receptor
T2 sequence (whole entry): T1 sequence (P25099 whole entry)
Procedure, shortened: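 Radioligand displacement by ligand at 10⁻⁶ M, using rat cortical membranes labelled with [³H]DPCPX.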

[4] = molecular target: T1, Adenosine receptor A1; test: Binding affinity at rat Adenosine A1 receptor in the presence of GTP; procedure, shortened: as §1
[5] = molecular target: T3, Adenosine receptor A1 (Homo sapiens) (UniProt P30542); test: Forskolin-induced cAMP production at human Adenosine A1 receptor; type: functional
T3 sequence (whole entry): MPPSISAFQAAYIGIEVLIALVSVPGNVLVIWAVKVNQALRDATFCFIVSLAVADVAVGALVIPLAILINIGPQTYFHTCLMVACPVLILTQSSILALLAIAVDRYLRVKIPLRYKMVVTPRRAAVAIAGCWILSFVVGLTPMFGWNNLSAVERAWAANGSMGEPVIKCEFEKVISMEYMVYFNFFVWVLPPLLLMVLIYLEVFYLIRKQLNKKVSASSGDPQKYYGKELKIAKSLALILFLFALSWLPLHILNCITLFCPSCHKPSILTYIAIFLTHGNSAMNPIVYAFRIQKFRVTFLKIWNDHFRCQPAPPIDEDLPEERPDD
Procedure, shortened: (§2)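 Human A1-expressing CHO cells seeded at 2 × 10⁵ cells/well. Next day, 30 min at 37 °C in Hepes-buffered medium pH 7.4 with adenosine deaminase (5 U/mL), cilostamide (50 μM) and rolipram (50 μM). […] Expressed as % of forskolin.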

[6] = molecular target: T4, Adenosine receptor A1 (Homo sapiens, UniProt P30542); test: Binding affinity at human Adenosine A1 receptor expressed in CHO cells; type: cell-based
T4 sequence (P30542 whole entry): T3 sequence (whole entry)
Procedure, shortened: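 Membranes from CHO cells stably expressing human A1 receptor (~3 pmol/mg protein), 6 μg, incubated 1 h at 25 °C in 50 mM Tris HCl pH 7.4 with ~1.6 nM [³H]DPCPX and increasing test concentrations. Stopped by dilution in ice-cold buffer, then filtration. At least three independent experiments in duplicate.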

[7] = molecular target: T3, Adenosine receptor A1 (Homo sapiens); test: Forskolin-induced cAMP production at human A1 adenosine receptor; type: functional; procedure, shortened: as §2
[8] = molecular target: T3, Adenosine receptor A1 (Homo sapiens); test: Forskolin-induced cAMP production at human Adenosine A1 receptor receptor; type: functional; procedure, shortened: as §2

Chain of Adenosine receptor A2a (P30543 whole entry): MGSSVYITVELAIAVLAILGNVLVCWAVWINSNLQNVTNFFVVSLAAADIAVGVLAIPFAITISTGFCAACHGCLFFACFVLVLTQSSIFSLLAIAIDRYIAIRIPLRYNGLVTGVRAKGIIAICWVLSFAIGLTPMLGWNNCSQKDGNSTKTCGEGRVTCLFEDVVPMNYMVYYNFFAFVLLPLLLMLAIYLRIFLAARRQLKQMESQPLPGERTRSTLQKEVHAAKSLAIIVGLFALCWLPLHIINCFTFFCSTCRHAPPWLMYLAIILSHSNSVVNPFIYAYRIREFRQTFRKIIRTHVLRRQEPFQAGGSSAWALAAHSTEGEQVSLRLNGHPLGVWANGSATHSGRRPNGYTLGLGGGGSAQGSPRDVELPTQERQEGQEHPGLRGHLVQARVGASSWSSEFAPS

SMILES | Ki [2] | Ki [4] | Production [5] | Ki [6] | also measured
CC(C)c1ccc(C(=O)N[C@@H]2[C@@H](O)[C@H](n3cnc4c(NC5CCCC5)ncnc43)O[C@@H]2CO)cc1 | 171 nM |  |  |  | Ki [1]: 437 nM
Cc1ccc(C(=O)N[C@@H]2[C@@H](O)[C@H](n3cnc4c(NC5CCCC5)ncnc43)O[C@@H]2C)cc1F |  |  |  |  | Dispacement [3]: 47%
C[C@H]1O[C@@H](n2cnc3c(NC4CCCC4)ncnc32)[C@H](O)[C@H]1NC(=O)CCCc1cccs1 | 55 nM | 38 nM | 148% | 419 nM | 
O=C(N[C@@H]1[C@@H](O)[C@H](n2cnc3c(NC4CCCC4)ncnc32)O[C@@H]1CO)c1ccc2c(c1)OCO2 | 102 nM |  | 126% | 443 nM | 
C[C@H]1O[C@@H](n2cnc3c(NC4CCCC4)ncnc32)[C@H](O)[C@H]1NC(=O)C1(c2ccccc2)CCCCC1 | 286 nM | 210 nM |  |  | 
CCCn1c(=O)c2[nH]c(C3CCCC3)nc2n(CCC)c1=O |  |  | 157% |  | 
CC(C)c1ccc(C(=O)N[C@@H]2[C@@H](O)[C@H](n3cnc4c(NC5CCCC5)ncnc43)O[C@@H]2C)cc1 | 270 nM |  |  |  | 
OC[C@H]1O[C@@H](n2cnc3c(NC4CCCC4)ncnc32)C[C@H]1O | 110 nM | 470 nM |  |  | 
C[C@H]1O[C@@H](n2cnc3c(NC4CCCC4)ncnc32)[C@H](O)[C@H]1NC(=O)c1ccc(F)c(Cl)c1 |  |  |  |  | Displacement [3]: 44%
C[C@H]1O[C@@H](n2cnc3c(NC4CCCC4)ncnc32)[C@H](O)[C@H]1NC(=O)C1CCCC[C@H]1C(=O)c1cccs1 (some centres not stated) | 98 nM | 70 nM | 182% | 971 nM | 
Cc1ccc(C(=O)N[C@@H]2[C@@H](O)[C@H](n3cnc4c(NC5CCCC5)ncnc43)O[C@@H]2CO)cc1C | 24 nM | 17 nM |  | 137 nM | Production [7]: 126%
C[C@H]1O[C@@H](n2cnc3c(NC4CCCC4)ncnc32)[C@H](O)[C@H]1O | 70 nM | 450 nM |  |  | 
CCc1ccc(C(=O)N[C@@H]2[C@@H](O)[C@H](n3cnc4c(NC5CCCC5)ncnc43)O[C@@H]2C)cc1 | 240 nM |  |  |  | 
O=C(N[C@@H]1[C@@H](O)[C@H](n2cnc3c(NC4CCCC4)ncnc32)O[C@@H]1CO)c1ccc(F)c(Cl)c1 | 78 nM | 54 nM | 125% | 579 nM | 
C[C@H]1O[C@@H](n2cnc3c(NC4CCCC4)ncnc32)[C@H](O)[C@H]1NC(=O)C1(c2ccccc2)CCCC1 | 138 nM | 114 nM |  |  | 
C[C@H]1O[C@@H](n2cnc3c(NC4CCCC4)ncnc32)[C@H](O)[C@H]1NC(=O)CCCOc1ccccc1 | 473 nM |  |  |  | 
Cc1ccc(C(=O)N[C@@H]2[C@@H](O)[C@H](n3cnc4c(NC5CCCC5)ncnc43)O[C@@H]2C)cc1C | 236 nM |  |  |  | 
Cn1cnc2c(NC3CCCC3)ncnc21 | 279 nM | 259 nM |  | 1190 nM | Production [8]: 139%
O=C(CCCc1cccs1)N[C@@H]1[C@@H](O)[C@H](n2cnc3c(NC4CCCC4)ncnc32)O[C@@H]1CO | 67 nM | 46 nM | 152% | 630 nM | 
Cc1ccc(C(=O)N[C@@H]2[C@@H](O)[C@H](n3cnc4c(NC5CCCC5)ncnc43)O[C@@H]2CO)cc1F | 112 nM |  | 135% | 773 nM | 

From ChEMBL document CHEMBL1135932, “5'-Deoxy congeners of 9-(3-amido-3-deoxy-beta-D-xylofuranosyl)-N(6)-cyclopentyladenine: new adenosine A(1) receptor antagonists and inverse agonists” (J Med Chem, 2002)
